Activity calls are given as the source filed them. No cut-off for these calls is given here.
How the values were obtained:
MCF7 [1] = assay: Darktoxicity against human MCF7 cells incubated for 24 hrs followed by 30 mins incubation in dark measured after 3 days by MTT assay; assay type: cell-based
Method in brief: (§1)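 MCF-7 cells were grown in α-MEM with 10% bovine growth serum, seeded at 5000/well and grown 24 h at 37 °C, 5% CO2. Compounds were diluted from 2 mM DMSO stocks into medium and incubated 24 h. Phototoxicity plates were shaken and irradiated at 690 nm, 5.6 mW/cm2 for 30 min. Dark plates were kept unlit for 30 min. After 3 days, MTT viability was read at A570 minus A650 and expressed as % of untreated.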

MCF7 [2] = assay: Ratio of IC50 for darktoxicity against human MCF7 cells to IC50 for cytotoxicity against human MCF7 cells in presence of diode laser light; assay type: functional
Mus musculus [3] = assay: Toxicity in mouse Colon 26 cells allografted BALB/c mouse assessed as change in body weight at 2 to 4 umol/kg, ip qd for 2 days measured 30 mins post irradiation with diode laser light; assay type: organism-based; conditions: in vivo
Method in brief: (§2)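 Colon 26 cells (2 × 10^6 in PBS) were implanted sc in the lower back-neck of 4–6-week-old BALB/c mice. Mice were used once tumors reached 3–5 mm diameter. Doses came from DMSO stocks diluted in 1% Tween 80/5% dextrose and filtered, given as 200 μL ip daily on days 0, 1 and 2. After 1.5 h mice were anesthetized (ketamine/xylazine) and tumors irradiated at 690 nm, 200 mW/cm2 for 30 min (360 J/cm2). Tumor volume was lw2/2 by caliper, and body weight was followed. Groups had six mice; control had three.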

Colon 26 [4] = assay: Antitumor activity against mouse Colon 26 cells allografted in BALB/c mouse at 4 umol/kg, ip qd for 2 days measured 30 mins post irradiation with diode laser light; assay type: functional, organism-based; method in brief: as §2
Colon 26 [5] = assay: Antitumor activity against mouse Colon 26 cells allografted in BALB/c mouse at 2 umol/kg, ip qd for 2 days measured 30 mins post irradiation with diode laser light; assay type: functional, organism-based; method in brief: as §2
Tubulin (Homo sapiens) [6] = target: T1, Tubulin (Homo sapiens) (UniProt P68371+Q9H4B7+P0DPH7+P68366+Q13509+Q71U36+P04350+Q3ZCM7+P07437+P68363+Q9BQE3+Q6PEY2+Q13885+Q9BVA1+Q9BUF5); assay: Inhibition of tubulin polymerization (unknown origin) at 3 uM after 20 mins by fluorescence plate reader analysis; assay type: protein-complex assay
Tubulin (Homo sapiens) [7] = target: T1, Tubulin (Homo sapiens); assay: Inhibition of tubulin polymerization (unknown origin) at 3 uM after 1 hr by fluorescence plate reader analysis; assay type: protein-complex assay
Method in brief: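 Kit-based fluorescence assay: tubulin plus GTP in buffer with test agent at 3 μM final, incubated at 37 °C. Polymerization was monitored kinetically at ex 360/em 450 nm against a vehicle-only control. Inhibition was assessed after 1 h incubation, as mean ± SD of three experiments.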

MCF7 [8] = assay: Cytotoxicity against human MCF7 cells incubated for 24 hrs followed by irradiated with diode laser light for 30 mins; assay type: functional, cell-based; conditions: MCF7, light or radiation study; method in brief: as §1
Colon 26 (Mus musculus) [9] = assay: Prodrug conversion in mouse Colon 26 cells assessed as death of neighboring cells at 50 nM incubated for 24 hrs followed by irradiation with diode laser light for 15 mins measured after 48 hrs by Calcein AM live cell staining assay; conditions: colon 26, 0.05 µM
Mus musculus [10] = assay: Biodistribution in nu/nu mouse at 24 umol/kg, ip followed by irradiation with diode laser light for 1.5 hrs by optical imaging analysis; assay type: ADME, organism-based; conditions: in vivo, TDE = time-dependent effect
Method in brief: (§3)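 The FRET probe was formulated as a Tween 80 paste, extracted into 5% dextrose, filtered, and quantified by CMP absorbance. It was given at 24 μmol/kg ip. At 1.5 h the neck region was irradiated with a 690 nm diode laser at 500 mW/cm2. Mice were under 2.5% isoflurane anesthesia, and fluorescence images were taken after 0, 10, 20 and 30 min irradiation.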

Mus musculus [11] = assay: Biodistribution in nu/nu mouse at 24 umol/kg, ip followed by irradiation with diode laser light for 1.5 hrs measured after 10 to 30 mins by optical imaging analysis; assay type: ADME, organism-based; conditions: in vivo; method in brief: as §3
Colon 26 (Mus musculus) [12] = assay: Prodrug conversion in mouse Colon 26 cells assessed as death of neighboring cells at 5 uM incubated for 24 hrs followed by irradiation with diode laser light for 15 mins measured after 48 hrs by Calcein AM live cell staining assay; conditions: colon 26, 5 µM
Tubulin (Homo sapiens) [13] = target: T1, Tubulin (Homo sapiens); assay: Inhibition of tubulin polymerization (unknown origin) at 3 uM after 1 hr by fluorescence plate reader analysis

Row | SMILES | IC50 (MCF7 [1]) [nM] | Ratio IC50 (MCF7 [2]) | inhibition (Tubulin (Homo sapiens) [6]) | inhibition (Tubulin (Homo sapiens) [7]) [%] | IC50 (MCF7 [8]) [nM] | further results
1 | COc1ccc(/C=C\c2cc(OC)c(OC)c(OC)c2)cc1O [COMBRETASTATIN A4] | 9 | – | – | – | – | –
2 | COc1ccc(/C=C\c2cc(OC)c(OC)c(OC)c2)cc1OC(=O)/C=C/N1CCC(COC(=O)COc2ccc(-c3c4nc(c(-c5ccccc5)c5ccc(s5)c(-c5ccccc5)c5nc(c(-c6ccccc6)c6ccc3s6)C=C5)C=C4)cc2)CC1 | 164 | 6 | inactive | 6 | 28 | Activity (Mus musculus [3]): Non-toxic; Activity (Colon 26 [4]): Active; Activity (Colon 26 [5]): Active; Drug metabolism (Colon 26 (Mus musculus) [9]): Active
3 | CCN(CC)c1ccc2c(-c3ccccc3C(=O)OCN3CCN(/C=C/OC(=O)COc4ccc(-c5c6nc(c(-c7ccccc7)c7ccc(s7)c(-c7ccccc7)c7nc(c(-c8ccccc8)c8ccc5s8)C=C7)C=C6)cc4)CC3)c3ccc(=[N+](CC)CC)cc-3oc2c1.[Cl-] | – | – | – | – | – | Drug uptake (Mus musculus [10]): tde; Drug uptake (Mus musculus [11]): Active
4 | COc1ccc(/C=C\c2cc(OC)c(OC)c(OC)c2)cc1OCCCN1CCN(C(=O)COc2ccc(-c3c4nc(c(-c5ccccc5)c5ccc(s5)c(-c5ccccc5)c5nc(c(-c6ccccc6)c6ccc3s6)C=C5)C=C4)cc2)CC1 | 1800 | 1.7 | inactive | 9 | 1060 | –
5 | O=C(O)COc1ccc(-c2c3nc(c(-c4ccccc4)c4ccc(s4)c(-c4cccs4)c4nc(c(-c5ccc(OCC(=O)O)cc5)c5ccc2s5)C=C4)C=C3)cc1 | – | – | – | – | – | Drug metabolism (Colon 26 (Mus musculus) [12]): Not Active
6 | CC(=O)O[C@H]1C(=O)[C@@]2(C)[C@H]([C@H](OC(=O)c3ccccc3)[C@]3(O)C[C@H](OC(=O)[C@H](O)[C@@H](NC(=O)c4ccccc4)c4ccccc4)C(C)=C1C3(C)C)[C@]1(OC(C)=O)CO[C@@H]1C[C@@H]2O | – | – | – | – | – | inhibition (Tubulin (Homo sapiens) [13]): Active
